SMILES strings stand for the structures. pIC50: −log10 of the molar value. Calls of active or inactive are those of the source. The rule behind the calls is not given here.

In experiment [1] the test system is Mus musculus. The experiment can be described thus: Induction of behavioral effects in CD1 mouse at 10 mg/kg, ip by forced swimming test relative to control. Type of experiment: functional, organism-based. Set-up: dose 10 mg/kg. In outline: (§1)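 Male CD1 mice, 25-28 g, n = 10 per group. Two-day protocol: 15-min pretest swim in a cylinder of 25 °C water. After 24 h, a 10-min videotaped test session 60 min after ip injection of drug suspended in 0.5% CMC, given at 0.01 mL/g. Immobility time is compared with naïve and CMC groups by two-way ANOVA and Duncan test, p < 0.05.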

For experiment [2], the system named is Mus musculus. The experiment can be described thus: Effect on duration of immobility in CD1 mouse at 10 mg/kg, ip by forced swimming test relative to control. Set-up: dose 10 mg/kg. Type of experiment: functional, organism-based. In outline:
as §1

The test system of experiment [3] is Mus musculus. The experiment can be described thus: Increase in duration of immobility in CD1 mouse at 10 mg/kg, ip by forced swimming test relative to carboxy methyl cellulose. Type of experiment: functional, organism-based. Further details: dose 10 mg/kg. In outline:
as §1

Experiment [4] deals with T1, Amine oxidase [flavin-containing] A (Bos taurus, UniProt P21398).
T1 sequence (P21398 whole entry): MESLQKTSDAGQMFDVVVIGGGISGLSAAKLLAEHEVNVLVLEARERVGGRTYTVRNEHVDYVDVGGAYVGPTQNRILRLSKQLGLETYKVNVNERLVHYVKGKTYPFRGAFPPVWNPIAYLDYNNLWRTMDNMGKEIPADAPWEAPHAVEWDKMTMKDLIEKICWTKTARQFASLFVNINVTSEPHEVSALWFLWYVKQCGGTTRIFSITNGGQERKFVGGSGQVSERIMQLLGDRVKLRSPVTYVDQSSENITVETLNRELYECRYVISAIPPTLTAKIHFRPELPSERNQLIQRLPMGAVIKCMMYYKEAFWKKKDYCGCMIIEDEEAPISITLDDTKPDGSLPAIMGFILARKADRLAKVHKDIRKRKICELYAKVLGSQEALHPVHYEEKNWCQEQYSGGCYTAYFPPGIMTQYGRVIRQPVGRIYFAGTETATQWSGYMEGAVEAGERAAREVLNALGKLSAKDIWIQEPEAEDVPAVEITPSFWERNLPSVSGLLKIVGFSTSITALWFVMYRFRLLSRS
The experiment can be described thus: Inhibition of bovine MAO-A by fluorimetric method. Summed up:
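Beef brain mitochondria (6 mg/mL) in K3PO4 buffer pH 7.4 with kynuramine substrate (four concentrations, 5 μM to 0.1 mM). Preincubated 30 min at 38 °C with 0.5 μM L-deprenyl to isolate MAO-A. Drug in DMSO; incubated 30 min at 38 °C, stopped with HClO4, supernatant into NaOH, read fluorimetrically. Means of three or more experiments run in duplicate.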

Experiment [5] relates to Mus musculus. The experiment can be described thus: Induction of behavioral effects in CD1 mouse at 1 mg/kg, ip by forced swimming test relative to carboxy methyl cellulose. The format is functional, organism-based. Further details: dose 1 mg/kg. Summed up:
as §1

The test system of experiment [6] is Mus musculus. The experiment can be described thus: Increase in duration of immobility in CD1 mouse at 1 mg/kg, ip by forced swimming test relative to carboxy methyl cellulose. Type of experiment: functional, organism-based. Further details: dose 1 mg/kg. In outline: as §1
The subject of experiment [7] is Mus musculus. The experiment can be described thus: Effect on duration of immobility in CD1 mouse at 10 mg/kg, ip by forced swimming test relative to carboxy methyl cellulose. Type of experiment: functional, organism-based. Set-up: dose 10 mg/kg. In outline:
as §1

In experiment [8] the test system is Mus musculus. The experiment can be described thus: Effect on duration of immobility in CD1 mouse at 1 mg/kg, ip by forced swimming test relative to control. Type of experiment: functional, organism-based. Set-up: dose 1 mg/kg. In outline: as §1
In experiment [9] the target is T2, Amine oxidase [flavin-containing] B (Bos taurus, UniProt P56560).
T2 sequence (P56560 whole entry): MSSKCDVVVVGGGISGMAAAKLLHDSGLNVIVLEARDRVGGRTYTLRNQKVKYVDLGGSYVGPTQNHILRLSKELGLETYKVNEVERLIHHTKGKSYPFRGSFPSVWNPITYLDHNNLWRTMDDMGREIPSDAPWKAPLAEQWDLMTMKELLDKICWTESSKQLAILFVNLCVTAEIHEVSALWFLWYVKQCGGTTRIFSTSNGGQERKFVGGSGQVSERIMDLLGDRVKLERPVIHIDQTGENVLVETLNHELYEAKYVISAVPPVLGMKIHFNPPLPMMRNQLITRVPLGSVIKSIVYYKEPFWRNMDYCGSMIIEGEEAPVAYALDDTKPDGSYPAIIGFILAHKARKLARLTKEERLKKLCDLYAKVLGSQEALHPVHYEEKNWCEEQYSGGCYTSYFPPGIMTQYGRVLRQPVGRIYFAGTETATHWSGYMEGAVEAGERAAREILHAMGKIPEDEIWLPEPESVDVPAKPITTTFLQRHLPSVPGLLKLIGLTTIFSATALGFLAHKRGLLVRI
The experiment can be described thus: Inhibition of bovine MAO-B by fluorimetric method. In outline:
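Bovine brain mitochondria (6 mg/mL) in 0.25 M potassium phosphate buffer pH 7.4; preincubated 30 min at 38 °C with 0.05 μM clorgyline to isolate MAO-B. Kynuramine substrate at four levels, 5 μM to 0.1 mM; inhibitor added from DMSO; 30 min at 38 °C, stopped with HClO4, centrifuged, supernatant into 0.1 N NaOH, fluorimetric read-out. Means of ≥3 experiments in duplicate.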

Experiment [10] concerns Mus musculus. The experiment can be described thus: Increase in duration of immobility in CD1 mouse at 10 mg/kg, ip by forced swimming test relative to control. Further details: dose 10 mg/kg. The format is functional, organism-based. Summed up: as §1
For experiment [11], the system named is Mus musculus. The experiment can be described thus: Increase in duration of immobility in CD1 mouse at 1 mg/kg, ip by forced swimming test relative to control. Further details: dose 1 mg/kg. The format is functional, organism-based. In outline: as §1
Experiment [12] has as its system Mus musculus. The experiment can be described thus: Induction of behavioral effects in CD1 mouse at 10 mg/kg, ip by forced swimming test relative to carboxy methyl cellulose. Type of experiment: functional, organism-based. Set-up: dose 10 mg/kg. Summed up: as §1
Experiment [13] has as its system Mus musculus. The experiment can be described thus: Effect on duration of immobility in CD1 mouse at 1 mg/kg, ip by forced swimming test relative to carboxy methyl cellulose. The format is functional, organism-based. Set-up: dose 1 mg/kg. In outline:
as §1

Experiment [14] relates to Mus musculus. The experiment can be described thus: Induction of behavioral effects in CD1 mouse at 1 mg/kg, ip by forced swimming test relative to control. Set-up: dose 1 mg/kg. Type of experiment: functional, organism-based. In outline: as §1

In the case of `O=c1c(O)c(-c2ccc(O)c(O)c2)oc2cc(O)cc(O)c12` [QUERCETIN], the outcome in experiment [1], in experiment [2], in experiment [5], in experiment [7], in experiment [8] and in experiment [12] was inactive. The outcome in experiment [13] and in experiment [14] was inactive. In addition, the result in experiment [3], in [6], in experiment [10] and in experiment [11] was Active. The pIC50 is 8.00 in experiment [4] and 4.70 in experiment [9].

The values are drawn from ChEMBL document CHEMBL1157970, “Quercetin as the active principle of Hypericum hircinum exerts a selective inhibitory activity against MAO-A: extraction, biological analysis, and computational study” (J Nat Prod, 2006).
